In brackets after ≈: the same amount, converted by molar mass. Activity calls are given as the source filed them. The rule behind the calls is not given here.
Assays:
Staphylococcus aureus [1] = experiment: Minimum inhibitory concentration against Staphylococcus aureus ATCC 33591 (resistant to methicillin); type: functional
Enterococcus faecium [2] = experiment: Minimum inhibitory concentration against Enterococcus faecium […]; type: functional
Enterococcus faecium [3] = experiment: Minimum inhibitory concentration against Enterococcus faecium 17501 (vancomycin-resistant clinical isolate); type: functional
Enterococcus faecium [4] = experiment: Minimum inhibitory concentration against Enterococcus faecium 17501 (vancomycin-resistant clinical isolate); NA=not active; type: functional, organism-based
Enterococcus faecium [5] = experiment: Minimum inhibitory concentration against Enterococcus faecium […]; NA=not active; type: functional, organism-based
Method in brief: (§1)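 Broth microdilution per NCCLS in Mueller-Hinton medium, run in triplicate, with an added uninoculated compound dilution series in case of precipitation. MIC read as the lowest concentration preventing visible growth; reported values are the mean of three experiments.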

Staphylococcus aureus [6] = experiment: Minimum inhibitory concentration against Staphylococcus aureus ATCC 33591 (resistant to methicillin); NA=not active; type: functional, organism-based
Escherichia coli [7] = experiment: Minimum inhibitory concentration against Escherichia coli ATCC 25922; type: functional; method in brief: as §1
Escherichia coli [8] = experiment: Minimum inhibitory concentration against Escherichia coli ATCC 25922; NA=not active; type: functional, organism-based
[9] = Percent lysis of human erythrocytes after exposed to test compound was measured as hemolysis; type: functional
Staphylococcus aureus [10] = experiment: Effect on bacterial membrane integrity was determined by using SYTO9 green fluorescent […]; type: functional, Bacteria
Method in brief: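 Incubated 15 min at 37 °C with agitation, then resuspended to OD600 ~0.4 and stained with BacLight (SYTO-9/propidium iodide) 15 min dark. Excitation 485 nm, emission 530/630 nm; green/red ratio normalized to untreated control.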

Compound | MIC (Staphylococcus aureus [1]) | MIC (Enterococcus faecium [2]) | MIC (Enterococcus faecium [3]) | MIC (Enterococcus faecium [4]) | MIC (Enterococcus faecium [5]) | MIC (Staphylococcus aureus [6]) | MIC (Escherichia coli [7]) | MIC (Escherichia coli [8]) | Hemolysis [9] | Membrane integrity (Staphylococcus aureus [10])
CN(C)CCNc1ccc(C(=O)/C=C/c2ccc(Cl)cc2Cl)cc1 | 40 µM (≈ 14.5 µg/mL) | 40 µM (≈ 14.5 µg/mL) | 40 µM (≈ 14.5 µg/mL) |  |  |  |  |  |  | 
COc1ccc(C(=O)/C=C/c2cc(-c3cccc(C(F)(F)F)c3)ccc2N2CCN(C)CC2)c(F)c1 | 5 µM (≈ 2.49 µg/mL) | 10 µM (≈ 4.99 µg/mL) | 5 µM (≈ 2.49 µg/mL) |  |  |  |  |  |  | 
COc1ccc(C(=O)/C=C/c2cc(-c3ccc(C(F)(F)F)cc3)ccc2N2CCN(C)CC2)c(F)c1 |  |  |  | inactive | inactive | inactive |  |  |  | 
Cc1cc(C)cc(-c2ccc(OCCN(C)C)c(/C=C/C(=O)c3ccc(NCCN(C)C)cc3)c2)c1 | 10 µM (≈ 4.86 µg/mL) | 20 µM (≈ 9.71 µg/mL) | 10 µM (≈ 4.86 µg/mL) |  |  |  | 20 µM (≈ 9.71 µg/mL) |  |  | 
COc1ccc(C(=O)/C=C/c2cc(-c3ccccc3C(F)(F)F)ccc2N2CCN(C)CC2)c(F)c1 | 5 µM (≈ 2.49 µg/mL) | 20 µM (≈ 9.97 µg/mL) | 10 µM (≈ 4.99 µg/mL) |  |  |  |  |  |  | 
COc1ccc(C(=O)/C=C/c2cc(-c3ccccc3)ccc2CN(C)C)c(F)c1 | 150 µM (≈ 58.4 µg/mL) | 150 µM (≈ 58.4 µg/mL) | 150 µM (≈ 58.4 µg/mL) |  |  |  |  |  |  | 
COc1ccc(C(=O)/C=C/c2cc(-c3cc(C)cc(C)c3)ccc2OCCN(C)C)cc1CN(C)C | 20 µM (≈ 9.73 µg/mL) | 20 µM (≈ 9.73 µg/mL) | 20 µM (≈ 9.73 µg/mL) |  |  |  | 40 µM (≈ 19.5 µg/mL) |  |  | 
Cc1cc(C)cc(-c2ccc(N(C)CCN(C)C)c(/C=C/C(=O)c3cccc(NCCN(C)C)c3)c2)c1 | 10 µM (≈ 4.99 µg/mL) | 10 µM (≈ 4.99 µg/mL) | 10 µM (≈ 4.99 µg/mL) |  |  |  | 20 µM (≈ 9.97 µg/mL) |  |  | 
Cc1cc(C)cc(-c2ccc(OCCN(C)C)c(/C=C/C(=O)c3ccccc3CN(C)C)c2)c1 | 10 µM (≈ 4.57 µg/mL) | 5 µM (≈ 2.28 µg/mL) | 10 µM (≈ 4.57 µg/mL) |  |  |  | 75 µM (≈ 34.2 µg/mL) |  |  | 
COc1ccc(C(=O)/C=C/c2cc(-c3cccc(CO)c3)ccc2N2CCN(C)CC2)c(F)c1 |  |  |  | inactive | inactive | inactive |  |  |  | 
Cc1cc(C)cc(-c2ccc(OCCN(C)C)c(/C=C/C(=O)c3ccc(N)cc3)c2)c1 | 10 µM (≈ 4.15 µg/mL) | 20 µM (≈ 8.29 µg/mL) | 10 µM (≈ 4.15 µg/mL) |  |  |  |  | inactive |  | 
Cc1cc(C)cc(-c2ccc(OCCN(C)C)c(/C=C/C(=O)c3ccccc3OCCN(C)C)c2)c1 | 10 µM (≈ 4.87 µg/mL) | 10 µM (≈ 4.87 µg/mL) | 10 µM (≈ 4.87 µg/mL) |  |  |  | 40 µM (≈ 19.5 µg/mL) |  |  | 
CN(C)CCNc1ccc(C(=O)/C=C/c2ccc(Cl)cc2)cc1 | 75 µM (≈ 24.7 µg/mL) | 75 µM (≈ 24.7 µg/mL) | 75 µM (≈ 24.7 µg/mL) |  |  |  |  |  |  | 
COc1ccc(C(=O)/C=C/c2cc(-c3cc(C)cc(C)c3)ccc2OCCN(C)C)c(CN(C)C)c1 | 5 µM (≈ 2.43 µg/mL) | 5 µM (≈ 2.43 µg/mL) | 5 µM (≈ 2.43 µg/mL) |  |  |  | 75 µM (≈ 36.5 µg/mL) |  | <1% | 2%
CCCCN(CCCC)c1ccc(/C=C/C(=O)c2ccc(NCCN(C)C)cc2)cc1 | 10 µM (≈ 4.22 µg/mL) | 10 µM (≈ 4.22 µg/mL) | 10 µM (≈ 4.22 µg/mL) |  |  |  |  |  |  | 
CN(C)CCNc1cccc(C(=O)/C=C/c2ccc(-c3ccccc3)cc2N2CCN(C)CC2)c1 | 20 µM (≈ 9.37 µg/mL) | 40 µM (≈ 18.7 µg/mL) | 40 µM (≈ 18.7 µg/mL) |  |  |  | 40 µM (≈ 18.7 µg/mL) |  |  | 
COc1ccc(C(=O)/C=C/c2ccccc2OCCN(C)C)c(F)c1 | 300 µM (≈ 103 µg/mL) | 300 µM (≈ 103 µg/mL) | 300 µM (≈ 103 µg/mL) |  |  |  |  |  |  | 
Cc1cc(C)cc(-c2ccc(OCCN(C)C)c(/C=C/C(=O)c3cccc(CN(C)C)c3)c2)c1 | 10 µM (≈ 4.57 µg/mL) | 10 µM (≈ 4.57 µg/mL) | 10 µM (≈ 4.57 µg/mL) |  |  |  | 40 µM (≈ 18.3 µg/mL) |  |  | 
COc1ccc(C(=O)/C=C/c2cc(-c3ccccc3OC)ccc2N2CCN(C)CC2)c(F)c1 | 10 µM (≈ 4.61 µg/mL) | 20 µM (≈ 9.21 µg/mL) | 10 µM (≈ 4.61 µg/mL) |  |  |  |  |  | 80% | 0%
O=C(O)c1cn(C2CC2)c2cc(N3CCNCC3)c(F)cc2c1=O [CIPROFLOXACIN] | 2 µM (≈ 0.663 µg/mL) |  |  |  |  |  |  |  | 0% | 102%
CN(C)CCNc1cccc(C(=O)/C=C/c2ccc(Cl)cc2Cl)c1 | 40 µM (≈ 14.5 µg/mL) | 40 µM (≈ 14.5 µg/mL) | 40 µM (≈ 14.5 µg/mL) |  |  |  |  |  |  | 
C=CC(C)(C)c1cc(/C=C/C(=O)c2ccc(O)cc2)c(OC)cc1O [LICOAGROCHACONE A] | 40 µM (≈ 13.5 µg/mL) | 75 µM (≈ 25.4 µg/mL) | 40 µM (≈ 13.5 µg/mL) |  |  |  |  |  | 100% | 0%
CN(C)CCNc1ccc(C(=O)/C=C/c2cccc(Oc3ccccc3)c2)cc1 | 20 µM (≈ 7.73 µg/mL) | 5 µM (≈ 1.93 µg/mL) | 20 µM (≈ 7.73 µg/mL) |  |  |  |  |  |  | 
COc1ccc(C(=O)/C=C/c2cc(C(C)(C)C)ccc2OCCN(C)C)c(F)c1 | 10 µM (≈ 4 µg/mL) | 20 µM (≈ 7.99 µg/mL) | 20 µM (≈ 7.99 µg/mL) |  |  |  |  |  |  | 
CN(C)CCNc1cccc(C(=O)/C=C/c2cc(N3CCN(C)CC3)ccc2-c2ccccc2)c1 | 75 µM (≈ 35.1 µg/mL) | 75 µM (≈ 35.1 µg/mL) | 75 µM (≈ 35.1 µg/mL) |  |  |  |  | inactive |  | 
CN(C)CCNc1cccc(C(=O)/C=C/c2cc(-c3ccccc3)cc(N3CCN(C)CC3)c2)c1 | 20 µM (≈ 9.37 µg/mL) | 40 µM (≈ 18.7 µg/mL) | 40 µM (≈ 18.7 µg/mL) |  |  |  | 75 µM (≈ 35.1 µg/mL) |  |  | 
CN(C)CCNc1cccc(C(=O)/C=C/c2cc(-c3ccccc3)ccc2N2CCN(C)CC2)c1 | 20 µM (≈ 9.37 µg/mL) | 40 µM (≈ 18.7 µg/mL) | 20 µM (≈ 9.37 µg/mL) |  |  |  | 20 µM (≈ 9.37 µg/mL) |  |  | 
